tolC growth inh: growth inhibitors of E. coli tolC mutant, primary screen, strain BW25113 ΔtolC::kan, 384-well | OD615 | growth inhibition, % at 10 µM (by protocol) | 2.2% of 65,000 active | AID 573, 2007;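 active = growth inhibition at or above a cutoff equal to the mean over every tested compound plus 3 SD, cut at about 60% in these data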;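 note: growth measured after 20 h incubation at 37 °C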
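Material: E. coli BW25113 ΔtolC::kan, tolC deletion mutant strain. Measure: percent growth inhibition. Schedule: 37 °C, 20 h exposure. Doses: single-point testing at 10 µM. Signal: A615 absorbance measurement. Buffer or medium: kanamycin-containing LB broth (50 µg/mL).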
TNAP act mid DEA: human TNAP enzyme activators, primary screen, biochemical, luminescent, intermediate phosphate acceptor level | purified TNAP, CDP-star luminescence, 100 mM DEA, 30 min; active compounds read high; scale: 0 levamisole-inhibited, 1 vehicle-only enzyme | activation factor at 20 µM | AID 813, 2007 | 64,000 tested, under 10 active;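 active = activation factor of at least 2 at 20 µM, relative to controls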
WNV NS2B-NS3 inh: inhibitors of WNV NS2B-NS3 protease, primary screen, biochemical, fluorogenic substrate | z-score (test concentration not listed) | Genome polyprotein (West Nile virus), P06935 | fluorogenic substrate Ex360/Em465; active compounds read low | 0.18% of 65,000 active; in the data active = z-score below about -3
Target sequence (P06935 1371-1501 limits assumed): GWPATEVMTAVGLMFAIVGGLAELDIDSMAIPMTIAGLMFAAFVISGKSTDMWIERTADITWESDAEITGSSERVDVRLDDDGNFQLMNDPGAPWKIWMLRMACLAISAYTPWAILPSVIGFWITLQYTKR
Target sequence (P06935 1502-1679 limits assumed): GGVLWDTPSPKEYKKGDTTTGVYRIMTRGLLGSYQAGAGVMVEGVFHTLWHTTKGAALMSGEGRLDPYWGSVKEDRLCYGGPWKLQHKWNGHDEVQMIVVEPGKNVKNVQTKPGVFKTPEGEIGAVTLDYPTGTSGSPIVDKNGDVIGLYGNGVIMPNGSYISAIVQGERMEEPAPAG
BAP1 inh: inhibitors of BAP1 deubiquitinase, primary screen, biochemical, Ub-AMC fluorescence, kinetic; Ubiquitin carboxyl-terminal hydrolase BAP1 (Homo sapiens), Q92560; recombinant BAP1, Ub-AMC hydrolysis fluorescence kinetic; active compounds read low; calls only at 20 µM; 0.48% of 72,000 active; AID 436, 2006;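 active = activity remaining at or below 50% of control, provided the compound also passes the data quality filters; inactive = the rest, including low values that fail the filters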;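 note: 100% = DMSO wells rate and 0% = substrate alone blank rate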
E coli WT exp: growth inhibitors of wild-type E. coli, primary screen, strain BW25113, expanded library, OD600; growth inhibition, % at 100 µM; AID 710, 2007; OD600 absorbance; 0.15% of 98,000 active;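 active = growth inhibition above about 50% at one test dose, limit read from the data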;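 note: growth measured after 20 h incubation at 37 °C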
* marks the source's active call; other numbers are inactive results. The entries come from a sample that favours hits as a whole.

CC(=O)OCC1=C(C(=O)O)N2C(=O)[C@@H](NC(=O)Cc3cccs3)[C@H]2SC1 was read as tolC growth inh 100.0*, TNAP act mid DEA 0.9, WNV NS2B-NS3 inh 0.31 and BAP1 inh inactive.
For Clc1ccc2nc(CN3CCCc4ccccc43)cn2c1 the results were tolC growth inh 61.2*, TNAP act mid DEA 1, WNV NS2B-NS3 inh 0.12, BAP1 inh inactive and E coli WT exp 11.0.
Cc1cc2n(n1)C(c1ccc3c(c1)OCO3)Nc1c(C)cccc1-2 (configuration not stated) was read as tolC growth inh 71.3*, TNAP act mid DEA 0.9, WNV NS2B-NS3 inh -0.05 and E coli WT exp 0.0.
Screening COc1cccc(C2/C(=C(/O)c3ccc(C)cc3)C(=O)C(=O)N2Cc2ccco2)c1 (configuration not stated) returned tolC growth inh 76.8*, TNAP act mid DEA 0.9, WNV NS2B-NS3 inh 1.17 and BAP1 inh inactive.
`CS(=O)(=O)c1ccc2nc(NC(=O)C3COc4ccccc4O3)sc2c1` (configuration not stated) gave tolC growth inh 9.1, TNAP act mid DEA 0.9, WNV NS2B-NS3 inh 0.59, BAP1 inh inactive and E coli WT exp -6.0.
`COc1cccc(C2/C(=C(\O)c3ccc4c(c3)OCCO4)C(=O)C(=O)N2CCN(C)C)c1` (configuration not stated) gave tolC growth inh 10.3, TNAP act mid DEA 0.9, WNV NS2B-NS3 inh -0.15, BAP1 inh inactive and E coli WT exp -1.0.
For O=C(Nc1ccc(CN2CCOCC2)cc1)c1ccc(-c2ccc(Br)cc2)o1 the results were tolC growth inh 100.0*, TNAP act mid DEA 0.9, WNV NS2B-NS3 inh 0.08, BAP1 inh inactive and E coli WT exp -14.0.
Cc1cnnn1-c1ccc(C(=O)CCl)cc1 was read as E coli WT exp 98.0*.
CCOC(=O)N/N=C(/C)c1ccc([N+](=O)[O-])o1 was read as E coli WT exp 51.0*.
Screening Cc1csc(NC(=O)c2cccc(Cn3nc(C)c(Br)c3C)c2)n1 returned tolC growth inh 72.6*, TNAP act mid DEA 0.9, WNV NS2B-NS3 inh 1.07, BAP1 inh inactive and E coli WT exp -1.0.
`COc1ccc(-n2c(Cc3cccn3C)nnc2SCC(=O)Nc2ccc(C)c(Cl)c2)cc1` gave tolC growth inh 74.8*, TNAP act mid DEA 0.9, WNV NS2B-NS3 inh -0.25, BAP1 inh inactive and E coli WT exp -18.0.
For O=c1c2cc(-c3ccccc3)sc2ncn1/N=C/c1ccco1 the results were tolC growth inh -30.6, TNAP act mid DEA 1, WNV NS2B-NS3 inh 2.11, BAP1 inh inactive and E coli WT exp -3.0.
For Cc1nnc(NC(=O)c2c(-c3ccccc3)noc2C)s1 the results were E coli WT exp -6.0.
Screening NC1=NC(c2cn(-c3ccccc3)nc2-c2cccs2)n2c(nc3ccccc32)N1 (configuration not stated) returned tolC growth inh 100.0*, TNAP act mid DEA 1.6, WNV NS2B-NS3 inh 0.03, BAP1 inh inactive and E coli WT exp 6.0.
For CC1(C)COCN1S(=O)(=O)c1ccc(C(=O)Nc2nnc(-c3ccc(Cl)s3)o2)cc1 the results were tolC growth inh 99.1*, TNAP act mid DEA 0.8, WNV NS2B-NS3 inh -0.35, BAP1 inh inactive and E coli WT exp 6.0.
COc1cc2c(cc1NC(=O)CSc1nnc(Cc3cccs3)n1Cc1ccco1)oc1ccccc12 was read as E coli WT exp -4.0.
COc1ccc(-c2noc(CCC(=O)Nc3cccc(C)c3)n2)cc1 was read as tolC growth inh 12.1, TNAP act mid DEA 0.9, WNV NS2B-NS3 inh -1.02, BAP1 inh inactive and E coli WT exp -5.0.
COc1cccc(C(=O)Nc2nnc(-c3cccs3)s2)c1 was read as E coli WT exp -26.0.
`COc1ccccc1-c1cc(-c2cc(Cl)ccc2O)n[nH]1` gave tolC growth inh 14.3, TNAP act mid DEA 1, WNV NS2B-NS3 inh 0.02 and E coli WT exp -1.0.
For CCN(c1ccccc1)S(=O)(=O)c1ccc(NC(=S)NC(=O)c2ccc(Br)o2)cc1 the results were E coli WT exp -7.0.
Screening O=C(Nc1nc(-c2cc([N+](=O)[O-])cs2)cs1)c1ccc(S(=O)(=O)N2CCCC2)cc1 returned BAP1 inh inactive.
For CCOC(=O)Cc1csc(NC(=O)c2csc3c2CCCC3)n1 the results were tolC growth inh 64.0*, TNAP act mid DEA 0.9, WNV NS2B-NS3 inh -0.67, BAP1 inh inactive and E coli WT exp -36.0.
Screening O=C(Nc1ccc(Cl)cc1)N1CCC(c2nc(-c3ccc(F)cc3)no2)CC1 returned tolC growth inh 71.7*, TNAP act mid DEA 1, WNV NS2B-NS3 inh 1.25, BAP1 inh inactive and E coli WT exp -1.0.
For O=C1C(=O)N(Cc2ccco2)C(c2cccc(Cl)c2)/C1=C(\O)c1ccc2c(c1)OCCO2 (configuration not stated) the results were tolC growth inh 69.7*, TNAP act mid DEA 0.9, WNV NS2B-NS3 inh -0.23, BAP1 inh inactive and E coli WT exp 3.0.
Screening Cc1noc(NS(=O)(=O)c2ccc(NC(=O)Nc3ccc(Cl)c(Cl)c3)cc2)c1C returned tolC growth inh 100.0*, TNAP act mid DEA 1, WNV NS2B-NS3 inh 2.48 and E coli WT exp 13.0.
For CCOc1ccc(C2C(C#N)=C(N)SC(N)=C2C#N)c(OCC)c1 the results were tolC growth inh 10.4, TNAP act mid DEA 1.1, WNV NS2B-NS3 inh -0.16, BAP1 inh inactive and E coli WT exp -8.0.
For COc1ccc(Oc2c(-c3ccc(O)cc3O)n[nH]c2C)cc1 the results were tolC growth inh 53.8, TNAP act mid DEA 1.2, WNV NS2B-NS3 inh 1.04, BAP1 inh inactive and E coli WT exp 17.0.
For O=C(Nc1nnc(-c2ccc3c(c2)OCCO3)o1)c1ccc(Cc2ccccc2)cc1 the results were tolC growth inh 100.0*, TNAP act mid DEA 0.9, WNV NS2B-NS3 inh -0.75, BAP1 inh inactive and E coli WT exp -1.0.
For COc1ccccc1C(c1nnnn1C(C)(C)C)N1CCN(Cc2ccncc2)CC1 (configuration not stated) the results were tolC growth inh -7.6, TNAP act mid DEA 1, WNV NS2B-NS3 inh -0.85, BAP1 inh inactive and E coli WT exp -5.0.
For N#Cc1c(-c2ccc(Cl)cc2)cc(C2CC2)nc1SCC(=O)O the results were BAP1 inh inactive.
O=C(NCc1ccco1)c1sc(=S)n2c1[nH]c(=O)c1ccccc12 was read as tolC growth inh 99.7*, TNAP act mid DEA 0.9, WNV NS2B-NS3 inh -0.71, BAP1 inh inactive and E coli WT exp 11.0.
Screening CCCOc1ccc(C(=O)NNC(=S)NC(=O)CC)cc1 returned E coli WT exp 68.0*.
For O=c1c2cc3ccccc3n2cnn1Cc1ccccc1F the results were tolC growth inh 75.4*, TNAP act mid DEA 0.9, WNV NS2B-NS3 inh -0.39, BAP1 inh inactive and E coli WT exp 5.0.
Screening N#Cc1ccc(CSc2nnc(COc3ccccc3)n2-c2ccccc2)cc1 returned E coli WT exp -16.0.
